From ChEMBL document CHEMBL3351583, “Two-pronged attack: dual inhibition of Plasmodium falciparum M1 and M17 metalloaminopeptidases by a novel series of hydroxamic acid-based inhibitors” (J Med Chem, 2014)

How the values were obtained:
HEK293 = assay: Cytotoxicity against HEK293 cells assessed as growth inhibition up to 40 uM after 72 hrs by resazurin based assay; assay type: cell-based; settings: human, hek293, 72 h
Summary of the method: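 HEK293 in DMEM plus 10% FCS, seeded 2000 cells/well, adhered overnight, then dosed to top final 40 μM, 0.4% DMSO, 72 h at 37 °C, 5% CO₂. Medium replaced with 44 μM resazurin in serum-free DMEM, 4-6 h more, fluorescence 530/595 nm; % growth against 40 μM puromycin and 0.4% DMSO controls; IC50 by variable-slope nonlinear regression.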

Aminopeptidase N = target: T1, Aminopeptidase N (Plasmodium falciparum FcB1/Columbia, UniProt O96935); assay: Inhibition of Plasmodium falciparum M1 incubated for 10 mins before H-Leu-NHMec substrate addition by fluorescence assay
T1 sequence (O96935 whole entry): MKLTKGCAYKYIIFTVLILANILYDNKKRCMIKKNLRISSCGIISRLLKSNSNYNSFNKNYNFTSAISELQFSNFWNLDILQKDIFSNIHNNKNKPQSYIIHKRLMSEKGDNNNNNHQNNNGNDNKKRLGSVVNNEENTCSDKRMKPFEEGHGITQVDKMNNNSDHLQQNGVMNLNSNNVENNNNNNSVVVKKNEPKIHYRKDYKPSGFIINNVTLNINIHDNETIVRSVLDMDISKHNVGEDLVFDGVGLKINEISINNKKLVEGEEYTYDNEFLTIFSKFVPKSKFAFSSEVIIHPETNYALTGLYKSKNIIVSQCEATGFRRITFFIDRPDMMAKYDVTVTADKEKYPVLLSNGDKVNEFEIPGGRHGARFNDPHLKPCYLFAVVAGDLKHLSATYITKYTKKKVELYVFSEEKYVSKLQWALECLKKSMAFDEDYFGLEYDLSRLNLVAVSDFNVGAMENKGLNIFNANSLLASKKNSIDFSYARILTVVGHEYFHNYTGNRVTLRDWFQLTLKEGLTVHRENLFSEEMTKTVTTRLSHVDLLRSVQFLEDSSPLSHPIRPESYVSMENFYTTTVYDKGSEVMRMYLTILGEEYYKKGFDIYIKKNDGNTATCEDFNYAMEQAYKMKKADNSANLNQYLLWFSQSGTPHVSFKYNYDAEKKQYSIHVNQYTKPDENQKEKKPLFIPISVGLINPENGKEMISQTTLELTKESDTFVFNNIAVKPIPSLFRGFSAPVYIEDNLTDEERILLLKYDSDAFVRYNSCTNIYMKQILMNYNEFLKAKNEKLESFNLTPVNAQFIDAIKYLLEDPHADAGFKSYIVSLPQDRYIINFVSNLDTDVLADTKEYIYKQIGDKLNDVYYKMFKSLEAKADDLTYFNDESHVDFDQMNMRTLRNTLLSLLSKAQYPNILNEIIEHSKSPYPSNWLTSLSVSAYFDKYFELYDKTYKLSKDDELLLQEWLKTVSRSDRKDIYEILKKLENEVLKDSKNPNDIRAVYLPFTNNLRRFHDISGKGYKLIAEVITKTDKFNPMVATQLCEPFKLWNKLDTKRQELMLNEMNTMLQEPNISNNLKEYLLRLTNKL
Summary of the method: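 Recombinant PfA-M1 (E. coli, Ni-NTA then size exclusion) preincubated with inhibitor (0-500 μM) 10 min in 100 mM Tris pH 8.0 at 37 °C, then H-Leu-NHMec added below Km. NHMec release read at ex 355/em 460 nm to steady-state velocity; Ki from Dixon plots of 1/V against inhibitor concentration.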

Leucine aminopeptidase = target: T2, Leucine aminopeptidase (Plasmodium falciparum 3D7, UniProt Q8IL11); assay: Inhibition of Plasmodium falciparum M17 incubated for 10 mins before H-Leu-NHMec substrate addition by fluorescence assay
T2 sequence (Q8IL11 whole entry): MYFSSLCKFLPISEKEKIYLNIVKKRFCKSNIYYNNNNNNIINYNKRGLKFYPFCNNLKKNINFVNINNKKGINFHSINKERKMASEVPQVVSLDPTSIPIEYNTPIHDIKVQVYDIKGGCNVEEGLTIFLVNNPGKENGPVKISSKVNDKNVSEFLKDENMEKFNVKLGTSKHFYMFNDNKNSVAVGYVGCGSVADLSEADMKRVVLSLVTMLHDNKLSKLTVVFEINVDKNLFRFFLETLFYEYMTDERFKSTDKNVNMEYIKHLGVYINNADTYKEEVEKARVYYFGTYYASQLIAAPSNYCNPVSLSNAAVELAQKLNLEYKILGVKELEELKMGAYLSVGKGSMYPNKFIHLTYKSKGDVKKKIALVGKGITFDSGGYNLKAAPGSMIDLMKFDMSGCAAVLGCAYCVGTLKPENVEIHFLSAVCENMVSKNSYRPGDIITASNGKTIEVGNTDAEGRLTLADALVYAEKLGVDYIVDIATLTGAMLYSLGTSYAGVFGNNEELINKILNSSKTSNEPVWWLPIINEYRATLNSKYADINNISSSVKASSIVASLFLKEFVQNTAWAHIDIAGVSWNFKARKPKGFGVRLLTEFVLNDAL
Summary of the method: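 Recombinant PfA-M17 purified from E. coli by Ni-NTA and gel filtration; 10 min inhibitor preincubation (0-500 μM) in 50 mM Tris pH 8.0, 2 mM CoCl₂, 37 °C, before H-Leu-NHMec at sub-Km level. Fluorescence (355/460 nm) followed to final steady-state velocity; Ki obtained by Dixon plot.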

Plasmodium falciparum = assay: Antimalarial activity against Plasmodium falciparum 3D7 assessed as parasite growth inhibition after 72 hrs by DAPI staining based confocal microscopy; assay type: functional, organism-based; settings: 3D7, 72 h
Summary of the method: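 Sorbitol-synchronised 3D7 rings (2% parasitaemia, 0.3% haematocrit) in RPMI/Hepes/hypoxanthine/AlbuMAX II exposed to three-step log dilutions from 40 μM top, final 0.4% DMSO, 72 h at 37 °C, 5% CO₂. Saponin/Triton X/EDTA buffer with DAPI added, overnight RT, confocal imaging counts parasites; % growth versus 2 μM artemisinin and 0.4% DMSO controls; IC50 by variable-slope nonlinear regression.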

| SMILES | Activity (HEK293) | Ki (Aminopeptidase N) [nM] | Ki (Leucine aminopeptidase) [nM] | IC50 (Plasmodium falciparum) [nM] |
| --- | --- | --- | --- | --- |
| CC(=O)NC(C(=O)NO)c1ccc(-n2cccn2)cc1 (stereo unspecified) | Non-toxic | 113000 | 19 | 619 |
| O=C(NC(C(=O)NO)c1ccc(-n2cccn2)cc1)c1ccccc1F (stereo unspecified) | Non-toxic | 1900 | 8 | 351 |
| CCC(=O)NC(C(=O)NO)c1ccc(-n2cccn2)cc1 (stereo unspecified) | Non-toxic | 41300 | 16 | 455 |
| O=C(NC(C(=O)NO)c1ccc(-n2cccn2)cc1)c1ccccc1 (stereo unspecified) | Non-toxic | 23000 | 154 |  |
| Cl.NC(C(=O)NO)c1ccc(-n2cccn2)cc1 (stereo unspecified) | Non-toxic | 74500 | 86000 |  |
| CC(C)(C)OC(=O)NC(C(=O)O)c1ccc(-n2cccn2)cc1 (stereo unspecified) | Non-toxic | > 500000 | 464000 |  |
| CC(C)(C)C(=O)NC(C(=O)NO)c1ccc(-n2cccn2)cc1 (stereo unspecified) | Non-toxic | 700 | 28 | 227 |
| CC(C)C(=O)NC(C(=O)NO)c1ccc(-n2cccn2)cc1 (stereo unspecified) | Non-toxic | 12300 | 53 | 532 |
| O=C(NC(C(=O)NO)c1ccc(-n2cccn2)cc1)c1cccc(F)c1 (stereo unspecified) | Non-toxic | 4000 | 35 | 429 |
| Cl.NC(C(=O)O)c1ccc(-n2cccn2)cc1 (stereo unspecified) | Non-toxic | > 500000 | > 500000 |  |
| CC(C)(C)NC(=O)NC(C(=O)NO)c1ccc(-n2cccn2)cc1 (stereo unspecified) | Non-toxic | 15300 | 38 | 597 |
| Nc1cccc(C(=O)NC(C(=O)NO)c2ccc(-n3cccn3)cc2)c1 (stereo unspecified) | Non-toxic | 5500 | 14 | 233 |
| Nc1ccc(C(=O)NC(C(=O)NO)c2ccc(-n3cccn3)cc2)cc1 (stereo unspecified) | Non-toxic | 7400 | 11 | 228 |
| CC(C)(C)OC(=O)NC(C(=O)NO)c1ccc(-n2cccn2)cc1 (stereo unspecified) | Non-toxic | 800 | 30 | 783 |
| O=C(NC(C(=O)NO)c1ccc(-n2cccn2)cc1)c1ccc(F)cc1 (stereo unspecified) | Non-toxic | 11200 | 12 | 703 |
